Source: ChEMBL document CHEMBL3351839, “Design, synthesis, in silico molecular docking and biological evaluation of novel oxadiazole based thiazolidine-2,4-diones bis-heterocycles as PPAR-γ agonists” (Eur J Med Chem, 2014)
Calls of active or inactive are those of the source. The calls are words filed in the database; no cut-off is given here.

How the values were obtained:
Rattus norvegicus [1] = experiment: Antidiabetic activity in streptozotocin induced diabetic Albino Wistar rat model assessed as blood glucose level at 36 mg/kg, po by glucose oxidase method; type: functional
How it was run: (§1)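 STZ 60 mg/kg i.p. (freshly made in 0.1 M citrate buffer pH 4.5) to overnight-fasted rats, 5% glucose to drink overnight; diabetic if blood glucose >250 mg/dL on day 3. […] Mean ± SEM, n=5; one-way ANOVA with Dunnett's t test.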

3T3-L1 = experiment: Increase in PPARgamma gene expression in mouse 3T3L1 cells at 10 uM incubated for 24 hrs by real-time PCR method relative to untreated control; type: functional
How it was run: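 3T3-L1 cells in DMEM with 10% calf serum, seeded 24 h ahead in 24-well plates, exposed to 10 µM compound 24 h at 37 °C, 5% CO2; DMSO vehicle as negative control. RNA extracted, reverse transcribed, qPCR in triplicate, repeated twice; relative PPAR-γ transcript by Ct method normalised to β-actin.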

Rattus norvegicus [2] = organism: Rattus norvegicus; experiment: Toxicity in streptozotocin induced diabetic Albino Wistar rat model assessed as induction of portal triad inflammation measured 5 hrs post dose by haematoxylin and eosin staining based microscopy; type: organism-based; conditions: in vivo
Rattus norvegicus [3] = organism: Rattus norvegicus; experiment: Hepatoprotective effect in streptozotocin induced diabetic Albino Wistar rat model assessed as reduction in serum ALP level; type: functional, organism-based
How it was run: (§2)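 Serum from STZ-diabetic rats (60 mg/kg i.p.) after oral treatment in 0.25% CMC. AST and ALT measured by the Reitman–Frankel method; ALP by the Walter–Schult method with p-nitrophenyl phosphate substrate.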

Rattus norvegicus [4] = organism: Rattus norvegicus; experiment: Hepatoprotective effect in streptozotocin induced diabetic Albino Wistar rat model assessed as reduction in serum AST level; type: functional, organism-based; how it was run: as §2
Rattus norvegicus [5] = organism: Rattus norvegicus; experiment: Toxicity in streptozotocin induced diabetic Albino Wistar rat model assessed as induction of centrizonal triad inflammation measured 5 hrs post dose by haematoxylin and eosin staining based microscopy; type: organism-based; conditions: in vivo
Rattus norvegicus [6] = organism: Rattus norvegicus; experiment: Hepatoprotective effect in streptozotocin induced diabetic Albino Wistar rat model assessed as reduction in serum ALT level; type: functional, organism-based; how it was run: as §2
Rattus norvegicus [7] = organism: Rattus norvegicus; experiment: Toxicity in streptozotocin induced diabetic Albino Wistar rat model assessed as induction of sinusoidal space dilation measured 5 hrs post dose by haematoxylin and eosin staining based microscopy; type: organism-based; conditions: in vivo
Rattus norvegicus [8] = experiment: Antidiabetic activity in streptozotocin induced diabetic Albino Wistar rat model assessed as blood glucose level dosed orally at equimolar dose of Pioglitazone by glucose oxidase method; type: functional; how it was run: as §1
Rattus norvegicus [9] = organism: Rattus norvegicus; experiment: Antidiabetic activity in streptozotocin induced diabetic Albino Wistar rat model assessed as reduction in blood glucose level by oral glucose tolerance test; type: functional, organism-based
How it was run: (§3)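 STZ-diabetic rats (60 mg/kg i.p.; glucose >250 mg/dL on day 3) given compound orally as 0.25% CMC suspension, then oral glucose tolerance and insulin tolerance tests, blood glucose followed over time. Groups: normal control, normal + compound, diabetic control, treated diabetic. Mean ± SEM of five observations; one-way ANOVA, Dunnett's t test.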

[10] = molecular target: Voltage-gated inwardly rectifying potassium channel KCNH2 (Homo sapiens, UniProt Q12809); experiment: Inhibition of human ERG
Chain of Voltage-gated inwardly rectifying potassium channel KCNH2 (Q12809 whole entry): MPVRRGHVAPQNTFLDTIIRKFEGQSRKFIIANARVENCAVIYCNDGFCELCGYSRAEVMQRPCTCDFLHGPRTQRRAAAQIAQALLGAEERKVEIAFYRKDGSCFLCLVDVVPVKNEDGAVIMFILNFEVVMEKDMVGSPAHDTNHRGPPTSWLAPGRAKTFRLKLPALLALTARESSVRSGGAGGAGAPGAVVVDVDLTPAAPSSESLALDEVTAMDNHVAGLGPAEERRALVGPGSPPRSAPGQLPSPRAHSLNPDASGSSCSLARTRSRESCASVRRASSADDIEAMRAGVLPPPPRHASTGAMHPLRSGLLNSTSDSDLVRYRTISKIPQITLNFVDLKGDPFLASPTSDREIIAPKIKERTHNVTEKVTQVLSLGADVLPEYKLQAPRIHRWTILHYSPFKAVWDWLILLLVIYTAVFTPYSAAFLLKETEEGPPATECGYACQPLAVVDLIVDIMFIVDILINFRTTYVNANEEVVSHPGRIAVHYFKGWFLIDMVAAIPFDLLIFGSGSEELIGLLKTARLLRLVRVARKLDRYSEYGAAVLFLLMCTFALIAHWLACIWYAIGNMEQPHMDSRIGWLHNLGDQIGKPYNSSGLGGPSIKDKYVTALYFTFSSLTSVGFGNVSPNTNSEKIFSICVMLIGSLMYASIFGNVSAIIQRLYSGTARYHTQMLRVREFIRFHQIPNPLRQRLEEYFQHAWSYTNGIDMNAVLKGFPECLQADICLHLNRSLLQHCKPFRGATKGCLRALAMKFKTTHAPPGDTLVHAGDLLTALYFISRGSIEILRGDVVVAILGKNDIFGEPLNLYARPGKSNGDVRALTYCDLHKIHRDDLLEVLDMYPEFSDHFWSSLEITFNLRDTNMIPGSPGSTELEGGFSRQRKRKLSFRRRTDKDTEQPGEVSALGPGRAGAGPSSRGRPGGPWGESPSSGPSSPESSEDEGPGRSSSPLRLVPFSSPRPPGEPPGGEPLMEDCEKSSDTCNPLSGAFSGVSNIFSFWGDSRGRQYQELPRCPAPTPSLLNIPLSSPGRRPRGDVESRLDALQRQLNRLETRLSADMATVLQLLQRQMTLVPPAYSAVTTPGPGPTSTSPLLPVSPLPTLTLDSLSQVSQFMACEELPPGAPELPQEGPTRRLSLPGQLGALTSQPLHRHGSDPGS

Rattus norvegicus [11] = experiment: Toxicity in normal Albino Wistar rat assessed as increase in body weight dosed for 15 days; type: organism-based; conditions: in vivo, 360 h
How it was run: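 Normal and STZ-diabetic Wistar rats (STZ 60 mg/kg i.p.) dosed orally daily for 15 days in 0.25% CMC suspension; body weight compared with normal and diabetic controls. Mean ± SEM, n=5; one-way ANOVA with Dunnett's t test.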

Rattus norvegicus [12] = experiment: Antidiabetic activity in streptozotocin induced diabetic Albino Wistar rat model assessed as reduction in blood glucose level measured 90 mins after insulin dosing by insulin tolerance test; type: functional, organism-based; how it was run: as §3

| SMILES | Activity (Rattus norvegicus [1]) [mg/dL] | fold change (FC) (3T3-L1) | Activity (Rattus norvegicus [2]) | Activity (Rattus norvegicus [3]) | Activity (Rattus norvegicus [4]) | Activity (Rattus norvegicus [5]) | Activity (Rattus norvegicus [6]) | Activity (Rattus norvegicus [7]) | Activity (Rattus norvegicus [8]) [mg/dL] | Activity (Rattus norvegicus [9]) | IC50 [10] [µM] | Activity (Rattus norvegicus [11]) | Activity (Rattus norvegicus [12]) |
| --- | --- | --- | --- | --- | --- | --- | --- | --- | --- | --- | --- | --- | --- |
| CN(CCOc1ccc(CC2SC(=O)NC2=O)cc1)c1ccccn1 (stereo not drawn) [ROSIGLITAZONE] | 144.2 | 1 | – | – | – | – | – | – | – | – | – | – | – |
| CCc1ccc(CCOc2ccc(CC3SC(=O)NC3=O)cc2)nc1 (stereo not drawn) [PIOGLITAZONE] | 132 | – | Non-toxic | Active | Active | Toxic | Active | Toxic | – | – | – | – | – |
| COc1cc(/C=C2/SC(=O)NC2=O)ccc1OCc1nnc(-c2ccccc2)o1 | – | – | Non-toxic | Active | Active | Non-toxic | Active | Non-toxic | 139.7 | – | – | – | – |
| COc1cc(/C=C2/SC(=O)NC2=O)ccc1OCc1nnc(-c2ccc(Br)cc2)o1 | – | – | Non-toxic | Active | Active | Non-toxic | Active | Non-toxic | 135.2 | – | – | – | – |
| O=C1NC(=O)/C(=C\c2ccccc2OCc2nnc(-c3ccccc3)o2)S1 | – | 2.1 | Non-toxic | Active | Active | Non-toxic | Active | Non-toxic | 139.6 | – | – | – | – |
| O=C1NC(=O)/C(=C\c2ccccc2OCc2nnc(COc3ccc(Cl)cc3Cl)o2)S1 | – | 2 | Non-toxic | Active | Active | Non-toxic | Active | Non-toxic | 134 | Active | 29 | Non-toxic | Active |
